# Results from different studies.
# Compare with care: the assays were run in different laboratories.
# Target: Mitogen-activated protein kinase 8 (MAPK8, Homo sapiens, UniProt P45983)
Structure (SMILES),test,setting,measurement,value
CC(C)(C)c1cc(C=C(C#N)C#N)cc(Br)c1O,"enzyme activity, inhibitor",0.5 µM,remaining activity,90.4%
Cn1cncc1[C@](O)(COc1ccc(C#N)cc1-c1ccc(OC(F)(F)F)cc1)c1ccc(C#N)cc1,"cell-free assay, competition with immobilised ligand",1 µM,remaining binding,100%
Nc1ncc(-c2nc(N3CCOCC3)nc(N3CCOCC3)n2)c(C(F)F)n1,"binding, competition with immobilised ligand",10 µM,remaining binding,86%
Cn1cc(-c2cccc(N3CCc4c(sc5c4CC(C)(C)C5)C3=O)c2CO)cc(Nc2ccncn2)c1=O,"enzyme activity, inhibitor",1 µM,inhibition,1%
C#Cc1n[nH]c2c(-c3cn(C(C)c4ccccn4)c(=O)[nH]c3=O)cc(F)cc12 (centres unmarked),"enzyme activity, inhibitor",1 µM,inhibition,-4.2%
O=c1[nH]c2ccccc2n1C1CCN(Cc2ccc(-c3[nH]c4cc5ncnc5cc4nc3-c3ccccc3)cc2)CC1,cell-free assay,0.5 µM,remaining signal,89.6%
Cn1cc(-c2cc(F)cc(N3CCn4c(cc5c4CCCC5)C3=O)c2CO)cc(Nc2ccc(N3CCN(C4COC4)CC3)cn2)c1=O,"enzyme activity, inhibitor",0.1 µM,inhibition,-1%
COc1ncccc1-c1cnn2ccc(N3CCN(C(=O)OC(C)C)CC3)nc12,"binding, competition with immobilised ligand",1 µM,remaining binding,100%
C#Cc1n[nH]c2c(-c3cn([C@@H](C)c4ccccc4)c(=O)[nH]c3=O)cc(F)cc12,"enzyme activity, inhibitor",0.1 µM,inhibition,1.5%
N#CC1(c2ccccn2)CCN(Cc2cc(C(=O)O)c(=O)n3ccccc23)CC1,"cell-free assay, competition with immobilised ligand",1 µM,remaining binding,85%
Cc1nn(C)cc1-c1nc2c(N3CCN(Cc4ccc(Cl)cc4)CC3)c(Cl)cnc2[nH]1,"binding, competition with immobilised ligand",1 µM,remaining binding,93%
